Assay [1] in a line: Inhibition of sortase A (unknown origin).
The target in assay [2] is Sodium/potassium-transporting ATPase. Kind of assay: Inhibition of Na+/K+-ATPase (unknown origin). It counts as protein-complex assay, Homo sapiens.
Assay [3] has as its system A549. Kind of assay: Cytotoxicity against human A549 cells by MTT assay. It is filed as functional. The following applies: read-out: LC50 (the source's name). A digest of the protocol: (§1)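 LC50 is the concentration giving a 50% drop in cell viability relative to untreated controls without inhibitor. It is read from dose–response curves for each sample and reported as mean ± SD of three independent experiments (n = 3).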

Assay [4] concerns K562. The experiment in a line: Cytotoxicity against human K562 cells by MTT assay. It counts as functional. The following applies: read-out: LC50 (the source's name). In short, it runs like this: as §1
Assay [5] can be described thus: Inhibition of isocitrate lyase (unknown origin).
For assay [6], the system named is K562. The experiment in a line: Ratio of doxorubicin LC50 to compound LC50 for human K562 cells. It counts as functional.

Each structure is given as a SMILES string.

For the compound `Cc1c([C@H]2[C@@H](C(C)C)CC[C@@]2(C)C(=O)CNCCS(=O)(=O)O)cc([C@]2(O)Cc3cc(O)c(=O)c(C)c4c3[C@@H](O2)[C@H](O)[C@]2(C)CC[C@H](C(C)C)[C@H]42)cc(O)c1=O`, the IC50 in assay [1], in assay [2] and in assay [5] was more than 100000 nM throughout. Besides, the CC50 in assay [3] turned out to be 110 nM; in assay [4] it was 320 nM.
Take `CC(=O)N[C@H](O)[C@H](O)[C@]1(C)CC[C@H](C(C)C)[C@@H]1c1cc([C@]2(O)Cc3cc(O)c(=O)c(C)c4c3[C@@H](O2)[C@H](O)[C@]2(C)CC[C@H](C(C)C)[C@H]42)cc(O)c(=O)c1C`: the concentration for half-maximal inhibition (IC50) in assay [1], in assay [2] and in assay [5] was more than 100000 nM in each case. In addition, the CC50 in assay [3] turned out to be 550 nM; in assay [4] it was 440 nM.
For the compound `COc1cccc2c1C(=O)c1c(O)c3c(c(O)c1C2=O)C[C@@](O)(C(=O)CO)C[C@@H]3O[C@H]1C[C@H](N)[C@H](O)[C@H](C)O1` [DOXORUBICIN], the results for the CC50 in assay [3] and in assay [4] were 520 nM and 700 nM, respectively.
Take `CC(=O)O[C@@H](C=O)[C@]1(C)CC[C@H](C(C)C)[C@@H]1c1cc(/C(O)=C/c2cc(O)c(=O)c(C)c3c2[C@@H](O)[C@H](O)[C@]2(C)CC[C@H](C(C)C)[C@H]32)cc(O)c(=O)c1C`: the IC50 in assay [1], in assay [2] and in assay [5] was more than 100000 nM each time. Moreover, the CC50 in assay [3] is 380 nM; in assay [4] it was 40 nM. In addition, the RatioLC50 in assay [6] was 17.
As to `CC(=O)O[C@@H](C=O)[C@]1(C)CC[C@H](C(C)C)[C@@H]1c1cc([C@]2(O)Cc3cc(O)c(=O)c(C)c4c3[C@@H](O2)[C@H](O)[C@]2(C)CC[C@H](C(C)C)[C@H]42)cc(O)c(=O)c1C` [GUKULENIN A], the IC50 in assay [1], in assay [2] and in assay [5] was more than 100000 nM in each case. Further, the CC50 was determined as 320 nM in assay [3] and 260 nM in assay [4].
For the compound `CO[C@@H](NC(C)=O)[C@H](O)[C@]1(C)CC[C@H](C(C)C)[C@@H]1c1cc([C@]2(O)Cc3cc(O)c(=O)c(C)c4c3[C@@H](O2)[C@H](O)[C@]2(C)CC[C@H](C(C)C)[C@H]42)cc(O)c(=O)c1C`, the half-maximal inhibitory concentration (IC50) in assay [1], in assay [2] and in assay [5] was more than 100000 nM in each case. Besides, the results for the CC50 in assay [3] and in assay [4] were 100 nM and 120 nM, respectively.

(Values after ChEMBL document CHEMBL2417500, “Cytotoxic diterpenoid pseudodimers from the Korean sponge Phorbas gukhulensis” (J Nat Prod, 2013).)
